Laboratory results: ChEMBL document CHEMBL3826885, “Similarities and differences in affinity and binding modes of tricyclic pyrimido- and pyrazinoxanthines at human and rat adenosine receptors” (Bioorg Med Chem, 2016)
Converted amounts (≈) assume the structure as drawn.

Legend:
[1] = molecular target: T1, Adenosine receptor A3 (Homo sapiens) (UniProt P0DMS8); experiment: Displacement of [3H]PSB11 from recombinant human adenosine receptor A3 expressed in CHO cell membranes at 1 uM
T1 sequence (whole entry): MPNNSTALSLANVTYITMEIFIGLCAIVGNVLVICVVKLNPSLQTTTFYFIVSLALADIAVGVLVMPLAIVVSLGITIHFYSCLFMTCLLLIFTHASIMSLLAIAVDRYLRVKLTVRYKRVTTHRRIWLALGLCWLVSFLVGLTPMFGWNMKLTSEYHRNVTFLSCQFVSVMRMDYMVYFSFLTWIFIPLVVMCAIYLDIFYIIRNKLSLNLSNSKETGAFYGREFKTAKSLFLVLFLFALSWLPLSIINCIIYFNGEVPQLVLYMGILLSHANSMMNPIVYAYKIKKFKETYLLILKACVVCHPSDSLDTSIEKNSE
Summary of the method: (§1)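 Membranes came from CHO cells expressing recombinant receptors (human A1, A2A, A2B, A3; rat A2B, A3). Radioligands were [3H]CCPA for A1 and [3H]PSB-11 or [3H]NECA for A3. A single high concentration was screened first, in three experiments for A1/A2A and two for A2B/A3. Full inhibition curves spanning at least 3 log units were run for potent compounds.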

Adenosine receptor A1 [2] = molecular target: T2, Adenosine receptor A1 (Rattus norvegicus, UniProt P25099); experiment: Displacement of [3H]CCPA from adenosine receptor A1 in rat brain cortical membranes; format: cell membranes
T2 sequence (P25099 whole entry): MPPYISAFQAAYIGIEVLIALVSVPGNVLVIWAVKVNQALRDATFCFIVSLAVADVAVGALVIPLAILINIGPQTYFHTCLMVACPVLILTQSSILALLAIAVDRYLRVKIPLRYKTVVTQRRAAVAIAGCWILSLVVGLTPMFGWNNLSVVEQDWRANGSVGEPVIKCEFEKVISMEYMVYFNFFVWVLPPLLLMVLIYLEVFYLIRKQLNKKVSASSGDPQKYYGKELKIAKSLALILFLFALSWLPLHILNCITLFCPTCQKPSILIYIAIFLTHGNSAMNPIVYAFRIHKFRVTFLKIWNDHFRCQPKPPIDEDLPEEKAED
Summary of the method: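 Native rat receptors: A1 in brain cortical membranes with [3H]CCPA, A2A in brain striatal membranes, from frozen unstripped rat brains. Compounds were first screened at a single high concentration in three independent experiments.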

[3] = molecular target: Adenosine receptor A2a (Rattus norvegicus) (UniProt P30543); experiment: Displacement of [3H]MSX2 from Adenosine receptor A2a in rat brain striatal membranes at 10 uM; format: cell membranes; conditions: Membrane
Summary of the method: (§2)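 Native rat receptors: A1 in brain cortical membranes with [3H]CCPA, A2A in brain striatal membranes, from frozen unstripped rat brains. Compounds were first screened at a single high concentration in three independent experiments. Active compounds then had full inhibition curves over at least 3 orders of magnitude of concentration.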

Adenosine receptor A3 [4] = molecular target: T3, Adenosine receptor A3 (Homo sapiens, UniProt P0DMS8); experiment: Displacement of [3H]PSB-11 from recombinant human adenosine receptor A3 expressed in CHO cell membranes
T3 sequence (P0DMS8 whole entry): T1 sequence (whole entry)

[5] = molecular target: T4, Adenosine receptor A1 (Rattus norvegicus) (UniProt P25099); experiment: Displacement of [3H]CCPA from adenosine receptor A1 in rat brain cortical membranes at 10 uM; format: cell membranes; summary of the method: as §2
T4 sequence (whole entry): T2 sequence (P25099 whole entry)

Adenosine receptor A2b [6] = molecular target: T5, Adenosine receptor A2b (Homo sapiens, UniProt P29275); experiment: Displacement of [3H]PSB-603 from recombinant human adenosine receptor A2b expressed in CHO cell membranes
T5 sequence (P29275 whole entry): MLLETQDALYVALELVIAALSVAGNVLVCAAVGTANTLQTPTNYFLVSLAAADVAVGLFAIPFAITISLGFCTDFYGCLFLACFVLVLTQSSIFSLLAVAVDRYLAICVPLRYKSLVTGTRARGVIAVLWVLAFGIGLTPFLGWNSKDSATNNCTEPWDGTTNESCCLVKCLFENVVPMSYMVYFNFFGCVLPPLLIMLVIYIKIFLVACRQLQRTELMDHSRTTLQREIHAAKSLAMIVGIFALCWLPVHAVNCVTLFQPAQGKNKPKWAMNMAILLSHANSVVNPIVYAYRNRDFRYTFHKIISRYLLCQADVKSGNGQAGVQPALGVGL
Summary of the method: (§3)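 Membranes came from CHO cells expressing recombinant receptors (human A1, A2A, A2B, A3; rat A2B, A3). Radioligands were [3H]CCPA for A1 and [3H]PSB-11 or [3H]NECA for A3. A single high concentration was screened first, in three experiments for A1/A2A and two for A2B/A3.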

Adenosine receptor A2a [7] = molecular target: Adenosine receptor A2a (Rattus norvegicus, UniProt P30543); experiment: Displacement of [3H]MSX2 from adenosine receptor A2a in rat brain striatal membranes; format: cell membranes, Membrane; summary of the method: as §2
Adenosine receptor A3 [8] = molecular target: T6, Adenosine receptor A3 (Rattus norvegicus, UniProt P28647); experiment: Displacement of [3H]NECA from recombinant rat adenosine receptor A3 expressed in CHO cell membranes; summary of the method: as §3
T6 sequence (P28647 whole entry): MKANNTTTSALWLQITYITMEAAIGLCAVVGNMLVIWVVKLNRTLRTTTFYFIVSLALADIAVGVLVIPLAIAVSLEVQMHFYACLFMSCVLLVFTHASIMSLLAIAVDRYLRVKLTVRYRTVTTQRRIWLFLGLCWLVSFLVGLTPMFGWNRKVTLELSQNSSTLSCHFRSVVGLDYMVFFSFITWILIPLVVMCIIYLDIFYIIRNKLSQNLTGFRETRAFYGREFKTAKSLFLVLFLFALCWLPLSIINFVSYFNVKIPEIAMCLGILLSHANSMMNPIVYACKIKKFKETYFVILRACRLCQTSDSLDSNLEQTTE

[9] = molecular target: T7, Adenosine receptor A2b (Homo sapiens) (UniProt P29275); experiment: Displacement of [3H]PSB-603 from recombinant human adenosine receptor A2b expressed in CHO cell membranes at 1 uM; summary of the method: as §1
T7 sequence (whole entry): T5 sequence (P29275 whole entry)

[10] = molecular target: T8, Adenosine receptor A3 (Rattus norvegicus) (UniProt P28647); experiment: Displacement of [3H]NECA from recombinant rat adenosine receptor A3 expressed in CHO cell membranes at 1 uM; summary of the method: as §1
T8 sequence (whole entry): T6 sequence (P28647 whole entry)

Adenosine receptor A1 [11] = molecular target: T9, Adenosine receptor A1 (Homo sapiens, UniProt P30542); experiment: Displacement of [3H]CCPA from recombinant human adenosine receptor A1 expressed in CHO cell membranes; summary of the method: as §1
T9 sequence (P30542 whole entry): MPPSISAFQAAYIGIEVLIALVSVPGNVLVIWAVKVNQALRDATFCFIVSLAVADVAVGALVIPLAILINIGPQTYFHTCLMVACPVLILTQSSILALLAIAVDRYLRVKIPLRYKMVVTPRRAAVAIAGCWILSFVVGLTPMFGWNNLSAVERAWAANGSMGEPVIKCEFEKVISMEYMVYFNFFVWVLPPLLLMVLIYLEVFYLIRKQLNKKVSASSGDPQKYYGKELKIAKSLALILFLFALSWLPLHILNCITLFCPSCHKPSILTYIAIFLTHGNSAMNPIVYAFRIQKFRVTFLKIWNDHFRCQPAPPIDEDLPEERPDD

[12] = Solubility of compound in water at 20 degC by UV-spectroscopic analysis; format: physicochemical
Summary of the method: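 Suspensions were boiled 5 min, left overnight at 20 °C, and filtered. Filtrates were diluted 10-80-fold in MeOH and read by UV in MeOH/H2O (90% v/v). Concentration came from standard curves of seven concentrations from 10^-3 to 10^-1 mg/mL, using linear regression of two neighbouring points and multiplying by the dilution.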

Adenosine receptor A2b [13] = molecular target: T10, Adenosine receptor A2b (Rattus norvegicus, UniProt P29276); experiment: Displacement of [3H]PSB-603 from recombinant rat adenosine receptor A2b expressed in CHO cell membranes; summary of the method: as §3
T10 sequence (P29276 whole entry): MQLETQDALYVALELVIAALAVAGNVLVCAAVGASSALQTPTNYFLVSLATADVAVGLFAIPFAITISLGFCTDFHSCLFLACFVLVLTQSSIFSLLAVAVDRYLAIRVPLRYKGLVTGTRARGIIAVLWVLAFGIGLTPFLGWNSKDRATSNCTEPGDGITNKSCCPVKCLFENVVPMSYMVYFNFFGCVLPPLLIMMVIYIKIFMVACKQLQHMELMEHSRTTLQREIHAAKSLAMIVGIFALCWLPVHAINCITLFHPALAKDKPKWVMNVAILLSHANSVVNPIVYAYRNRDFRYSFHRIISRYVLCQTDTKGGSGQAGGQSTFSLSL

[14] = molecular target: Adenosine receptor A2a (Rattus norvegicus) (UniProt P30543); experiment: Displacement of [3H]MSX2 from Adenosine receptor A2a in rat brain striatal membranes at 1 uM; format: cell membranes; conditions: Membrane; summary of the method: as §2
Adenosine receptor A2a [15] = molecular target: T11, Adenosine receptor A2a (Homo sapiens, UniProt P29274); experiment: Displacement of [3H]MSX2 from recombinant human adenosine receptor A2a expressed in CHO cell membranes; summary of the method: as §1
[16] = molecular target: T12, Adenosine receptor A1 (Homo sapiens) (UniProt P30542); experiment: Displacement of [3H]CCPA from recombinant human adenosine receptor A1 expressed in CHO cell membranes at 1 uM; summary of the method: as §1
T12 sequence (whole entry): T9 sequence (P30542 whole entry)

[17] = molecular target: T13, Adenosine receptor A2b (Rattus norvegicus) (UniProt P29276); experiment: Displacement of [3H]PSB-603 from recombinant rat adenosine receptor A2b expressed in CHO cell membranes at 1 uM; summary of the method: as §1
T13 sequence (whole entry): T10 sequence (P29276 whole entry)

[18] = molecular target: T4, Adenosine receptor A1 (Rattus norvegicus); experiment: Displacement of [3H]CCPA from adenosine receptor A1 in rat brain cortical membranes at 1 uM; format: cell membranes; summary of the method: as §2
Adenosine receptor A2a [19] = molecular target: T11, Adenosine receptor A2a; experiment: Displacement of [3H]MSX2 from recombinant human adenosine receptor A2a expressed in CHO cell membranes at 1 uM; summary of the method: as §1
Adenosine receptor A2a [20] = molecular target: T11, Adenosine receptor A2a; experiment: Antagonist activity at human adenosine receptor A2a expressed in CHO cell membranes assessed as inhibition of NECA-induced cAMP accumulation incubated for 15 mins in presence of [3H]cAMP by liquid scintillation counting; format: functional
Summary of the method: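 Stably transfected CHO cells (human A2A or A2B) grown in DMEM-F12 with 10% FCS at 37 °C, 5% CO2. The cells were seeded at 200,000/well, washed after 24 h and held 2 h in HBSS (pH 7.3) with 1 U/ml adenosine deaminase. Ro20-1724 was added to 40 µM final for 15 min, then NECA dilutions ± one fixed test concentration in 2.5% DMSO, in duplicate.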

Sequence of Adenosine receptor A2a (Rattus norvegicus, UniProt P30543) (P30543 whole entry): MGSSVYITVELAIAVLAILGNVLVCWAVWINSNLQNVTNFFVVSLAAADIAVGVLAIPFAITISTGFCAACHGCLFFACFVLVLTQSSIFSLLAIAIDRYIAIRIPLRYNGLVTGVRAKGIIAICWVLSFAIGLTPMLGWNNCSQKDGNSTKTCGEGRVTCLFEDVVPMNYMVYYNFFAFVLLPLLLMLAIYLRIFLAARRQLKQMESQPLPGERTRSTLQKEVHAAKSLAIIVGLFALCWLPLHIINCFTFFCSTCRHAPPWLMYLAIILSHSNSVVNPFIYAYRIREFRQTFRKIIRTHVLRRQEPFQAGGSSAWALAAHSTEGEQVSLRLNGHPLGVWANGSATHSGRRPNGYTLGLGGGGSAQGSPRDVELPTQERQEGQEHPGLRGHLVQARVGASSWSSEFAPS
Sequence of Adenosine receptor A2a (Rattus norvegicus) (P30543 whole entry): as above
T11 sequence (P29274 whole entry): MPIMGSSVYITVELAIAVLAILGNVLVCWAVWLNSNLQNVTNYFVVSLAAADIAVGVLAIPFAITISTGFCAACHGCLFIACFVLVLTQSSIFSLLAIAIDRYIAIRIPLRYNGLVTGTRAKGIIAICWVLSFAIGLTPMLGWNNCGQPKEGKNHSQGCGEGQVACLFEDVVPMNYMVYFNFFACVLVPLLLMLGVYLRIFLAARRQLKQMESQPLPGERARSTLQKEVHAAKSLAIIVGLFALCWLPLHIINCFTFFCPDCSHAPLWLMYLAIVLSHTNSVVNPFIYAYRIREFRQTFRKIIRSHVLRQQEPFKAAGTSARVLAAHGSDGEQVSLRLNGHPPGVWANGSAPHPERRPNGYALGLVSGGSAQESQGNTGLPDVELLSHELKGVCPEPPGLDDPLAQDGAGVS

SMILES | inhibition [1] [%] | Ki (Adenosine receptor A1 [2]) [nM] | Ki (Adenosine receptor A3 [4]) [nM] | Ki (Adenosine receptor A2b [6]) [nM] | Ki (Adenosine receptor A2a [7]) [nM] | inhibition [9] [%] | solubility [12] [µg/mL] | inhibition [14] [%] | inhibition [18] [%] | other results
Cn1c(=O)c2c(nc3n2CCN(CCc2ccc(O)cc2)C3)n(C)c1=O | 3 | > 1000 | > 1000 | > 1000 | > 10000 | – | – | – | – | inhibition [3]: 35%; inhibition ([5]; 1 uM, in the assay text read “at 1 uM” for “at 10 uM”): 4%
CCCCn1c(=O)c2c(nc3n2CCCN3c2ccc(OCCN(C)C)cc2)n(CCCC)c1=O | 38 | 56 | > 1000 | > 1000 | 1050 | 40 | 255 (≈ 528 µM) | 47 | 72 | Ki (Adenosine receptor A3 [8]): > 1000 nM; inhibition [10]: 15%; Ki (Adenosine receptor A1 [11]): 539 nM; Ki (Adenosine receptor A2b [13]): > 1000 nM; Ki (Adenosine receptor A2a [15]): 1030 nM; inhibition [16]: 43%; inhibition [17]: 9%; inhibition (Adenosine receptor A2a [19]): 52%
COc1ccc(N2CCCn3c2nc2c3c(=O)n(C)c(=O)n2C)cc1 | – | – | – | – | – | – | 51 (≈ 149 µM) | – | – | –
CCCn1c(=O)c2c(nc3n2CCCN3c2ccc(OCCN3CCCC3)cc2)n(CCC)c1=O | 20 | 175 | > 1000 | > 1000 | > 1000 | 10 | – | 28 | 53 | Ki (Adenosine receptor A3 [8]): > 1000 nM; inhibition [10]: 10%; Ki (Adenosine receptor A1 [11]): 1990 nM; Ki (Adenosine receptor A2b [13]): > 1000 nM; Ki (Adenosine receptor A2a [15]): 2380 nM; inhibition [16]: 22%; inhibition [17]: 4%; inhibition (Adenosine receptor A2a [19]): 10%
Cn1c(=O)c2c(nc3n2CCCN3CCc2ccc(O)cc2)n(C)c1=O | – | – | – | – | – | – | – | – | – | Kb (Adenosine receptor A2a [20]): 2220 nM
Cn1c(=O)c2c(nc3n2CCN(CCc2ccc(OCCN4CCOCC4)cc2)C3)n(C)c1=O | 3 | > 10000 | > 1000 | > 1000 | 11500 | 4 | – | – | – | inhibition ([5]; 10 uM): 22%
CCN(CC)CCOc1ccc(CCN2CCn3c(nc4c3c(=O)n(C)c(=O)n4C)C2)cc1 | 0 | > 10000 | > 1000 | > 1000 | 7850 | 19 | – | – | – | inhibition ([5]; 10 uM): 42%
COc1ccc(CCN2CCCn3c2nc2c3c(=O)n(C)c(=O)n2C)cc1 | – | – | – | – | – | – | 63 (≈ 171 µM) | – | – | –
CCCn1c(=O)c2c(nc3n2CCCN3c2ccc(OCCN(CC)CC)cc2)n(CCC)c1=O | 20 | 567 | > 1000 | > 1000 | 1790 | 22 | 260 (≈ 539 µM) | 51 | 30 | –
